# Measurements pooled from the literature.
# Protocols differ between the studies behind these lines.
# Target: Mitogen-activated protein kinase 6 (MAPK6, Homo sapiens, UniProt Q16659)
Compound,assay,conditions,remaining binding
C[C@@]1(Cc2ccc(C#N)cc2)C(=O)N(c2cc(Cl)cc(Cl)c2)c2ncc(C(=O)NC3(c4nc(C5CCC5)no4)CC3)n21,"cell-free assay, competition with immobilised ligand",1 µM,100%
CN(C)c1nccc(-c2cnn3ncccc23)n1,binding,1 µM,100%
O=C(c1ccc(Nc2ncc(Cl)c(-c3cc4ccccc4s3)n2)cc1)N1CCC(N2CCCC2)CC1,"binding, competition with immobilised ligand",1 µM,0%
CCCCN(CCCC)C(=O)CN1C[C@H](c2cc(OC)c3c(c2)OCO3)[C@@H](C(=O)O)[C@@H]1CC(C)(C)CCC,"cell-free assay, competition with immobilised ligand",1 µM,100%
N[C@@H]1CCN(c2nccc(-c3cnn4ncccc34)n2)C1,binding,1 µM,100%
C[C@@H](c1cccc(C#N)c1)n1cc(Cl)cc(C(N)=O)c1=N,"cell-free assay, competition with immobilised ligand",1 µM,100%
FC(F)(F)Oc1cccc(-c2cnc3ccc(-c4ccncc4)nn23)c1,"cell-free assay, competition with immobilised ligand",5 µM,91%
CN(c1nccc(-c2cnn3ncccc23)n1)C1CC1,binding,1 µM,87%
O=C(Nc1c[nH]nc1C(=O)NC1CCNCC1)c1cc(F)cc(F)c1,"binding, competition with immobilised ligand",1 µM,89%
COc1cnc(Nc2cccc(S(N)(=O)=O)c2)nc1N1CCN(c2ccccc2)CC1,"binding, competition with immobilised ligand",1 µM,100%
F[C@@H]1CCN(c2nccc(-c3cnn4ncccc34)n2)C1,binding,1 µM,74%
c1cncc(-c2cccc(Nc3nccc(NC4CCCCC4)n3)c2)c1,"binding, competition with immobilised ligand",10 µM,100%
Cc1c[nH]c2nccc(Oc3c(F)cc(Nc4cc(Cl)nc(N)n4)cc3F)c12,"cell-free assay, competition with immobilised ligand",0.1 µM,95%
CC1CCCN1c1nccc(-c2cnn3ncccc23)n1 (stereo not shown),binding,1 µM,89%
O=C(c1ccc(Nc2nccc(-c3cc4ccccc4s3)n2)cc1)N1CCC(N2CCCC2)CC1,"binding, competition with immobilised ligand",1 µM,11%
CC(=O)C1=C(C)N(c2cccc(C(F)(F)F)c2)C(=O)N[C@@H]1c1ccc(C#N)nc1,"cell-free assay, competition with immobilised ligand",1 µM,75.8%
C[C@@H]1CCN(c2nccc(-c3cnn4ncccc34)n2)C1,binding,1 µM,100%
CCN1CCN(Cc2ccc(C(=O)Nc3ccc(C)c(Oc4ccc5c(c4)CC(=O)N5)c3)cc2C(F)(F)F)CC1,"binding, competition with immobilised ligand",1 µM,100%
CN(C)c1nccc(-c2cnc3ncccn23)n1,binding,1 µM,93%
CC(C)CC(=O)N1CCc2nc(-c3ccc(Br)cc3)nc(N(C)Cc3ccccc3)c2C1,"cell-free assay, competition with immobilised ligand",0.1 µM,100%
Nc1ncc2c(n1)-c1c([nH]c3ccc(C#CC4CC4)cc13)CCCC2,"binding, competition with immobilised ligand",1 µM,100%
O=C(c1ccc(Nc2ncc(Cl)c(-c3ccc(Cl)s3)n2)cc1)N1CCC(N2CCCC2)CC1,"binding, competition with immobilised ligand",1 µM,0%
